Results from article PMC10784415 (Developmental dynamics : an official publication of the …, 2023).

Columns and labels:
Wistar rats = assay: MicroCT analysis of craniofacial bones and sutures; type: in vivo, rat
In short: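 Wistar rats received daily oral gavage from PND7 (vehicle acetate buffer pH 4.68/PEG300 50:50, or 0.1 or 1.0 mg/kg) and were examined at PND14 and PND37; 5 per sex per group. MicroCT gave bone volume and mineral density of nasal, premaxilla, maxilla, frontal, parietal and interparietal bones, linear skull measurements from set landmarks, and suture patency on 2D/3D images. Analysis was one-way ANOVA.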

[1] = Body weight at time of sacrifice; type: in vivo, rat; details: female rats, high dose, PND37, vs vehicle and low dose; non-significant
In short: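 Male and female Wistar rats received a daily oral gavage of vehicle (acetate buffer pH 4.68:PEG300, 50:50 v/v) or test compound at 0.1 or 1.0 mg/kg, starting on PND7. Rats were euthanized on PND14 or PND37, and body weight was recorded at sacrifice.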

[2] = female rats, high dose, vs vehicle

Which Interfrontal suture patency (Wistar rats; female rats, high dose, PND37, vs vehicle and low dose) does the source give for `CCN1CCN(c2ccc(Nc3cc(N(C)C(=O)Nc4c(Cl)c(OC)cc(OC)c4Cl)ncn3)cc2)CC1` [infigratinib, 3-(2,6-Dichloro-3,5-dimethoxy-phenyl)-1-{6-[4-(4-ethyl-piperazin-1-yl)-phenylamino]-pyrimidin-4-yl}-1-methyl-urea] here?
The Interfrontal suture patency was “significantly more patent”.

What about the “Decrease of parietal bone volume” value (Wistar rats; female rats, high dose, vs low dose) of the same compound?
Its value is 15%.

What about the “Decrease of frontal bone volume” value (Wistar rats; [2]) of the same compound?
The value was 12%.

What about the “Decrease of interparietal bone mineral density” value (Wistar rats; [2]) of the same compound?
Its value is 4%.

And the “Decrease of interparietal bone volume” value (Wistar rats; [2])?
Its value is 18%.

What about the “Decrease of parietal bone volume” value (Wistar rats; [2]) of the same compound?
The value was 18%.

And the Coronal suture patency (Wistar rats; females and males, low dose and high dose, PND14, vs vehicle)?
The Coronal suture patency was “appeared more patent”.

What about the Interfrontal suture width (Wistar rats; male rats, high dose, PND37, vs vehicle) of the same compound?
Its Interfrontal suture width is “significantly more patent”.

And the Body weight [1]?
The Body weight was “trend toward lower body weight”.
